These results are taken from ChEMBL document CHEMBL3992483, “Traceless Solid-Phase α-Hydroxytropolone Synthesis” (Medchemcomm, 2016).

In series [1] the test system is Human immunodeficiency virus 1. Briefly: Stabilization of HIV1 RT-RNase H by sypro-orange dye-based differential scanning fluorimetric analysis. Summed up:
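Thermal shift of HIV RT RNase H in 20 mM HEPES pH 7.5, 10 mM MgCl2, 100 mM NaCl with Sypro Orange at 1:2000. 1 µL of 1 mM compound in DMSO added to 49 µL of this buffer. Heated 30 to 80 °C in 0.2 °C steps, read at ex 483 / em 568 nm. ΔTm determined, duplicate runs.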

The nature of series [2]: Inhibition of HIV1 RT-RNase H activity using 18-nucleotide 3'-fluorescein-labeled RNA/5'-dabsyl-labeled DNA hybrid after 10 mins by FRET assay. Set-up: species or system Human immunodeficiency virus 1.
A further series concerns CEM-SS. Put plainly: (§1) Cytotoxicity against human CEM-SS cells assessed as reduction in cell viability by XTT assay. Type of series: cell-based. The settings on record: cem-ss. Put shortly: (§2)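 Uninfected CEM-SS cells in the same plate as the HIV-1 RF infection assay. Compounds tested at 2-fold dilutions from 50 µM to 0.78 µM final, in duplicate. CC50 estimated by regression analysis.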

Series [3] deals with Human immunodeficiency virus 1. Put plainly: Antiviral activity against HIV1 RF infected in human CEM-SS cells assessed as cytoprotective effect by measuring cell viability at 0.78 to 50 uM by XTT assay relative to control. It counts as functional. Put shortly: (§3)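 HIV-1 strain RF infection of CEM-SS cells. Samples dissolved at 10 mM in DMSO, tested at 2-fold dilutions from 50 µM down to 0.78 µM final, in duplicate. EC50 estimated by regression analysis.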

Series [4] in a line: as §1. The settings on record: CEM-SS cells. It counts as cell-based. Put shortly: as §2
The test system of series [5] is Human immunodeficiency virus 1. Put plainly: Antiviral activity against HIV1 RF infected in human CEM-SS cells assessed as cytoprotective effect by measuring increase in cell viability by XTT assay. It counts as functional, cell-based. Put shortly:
as §3

“And” between values parts separate entries of the source, which are not always exact repeats. Equal entries are not always repeated.

As to `Cc1cc(O)c(=O)c(O)cc1-c1ccccc1`, the ΔTm in series [1] was 2.2 °C and 1.5 °C. Moreover, the concentration for half-maximal inhibition (IC50) in series [2] was 0.25 µM and 0.39 µM. Also, the CC50 in the series on CEM-SS is 5.6 to 7 µM and 2.5 to 3.7 µM. Besides, the Activity in series [3] is below 35%.
As for `Cc1cc(O)c(=O)c(O)cc1-c1cccc2ccccc12`, the ΔTm in series [1] was 1 °C and 1.5 °C. Besides, in series [2], the IC50 was 0.56 µM and 0.26 µM. Also, the values for the CC50 (in the series on CEM-SS; in series [4]) were 3.3 to 6.7 µM and 2.1 to 5.4 µM, respectively. Also, in series [3], the Activity is below 35%.
Turning to `Cc1cc(O)c(=O)c(O)cc1C(=O)c1ccccc1`, in series [1], the ΔTm was 2.5 °C and 2.9 °C. Also, in series [2], the IC50 is 0.32 µM and 0.22 µM. The CC50 with CEM-SS was 2.6 to 8.8 µM and 7.2 to 8.8 µM. Moreover, the Activity in series [3] is recorded as below 35%.
On to `Cc1cc(O)c(=O)c(O)cc1C(=O)c1ccc(-c2ccccc2)cc1`, for which the ΔTm in series [1] is 1.7 °C and 1.9 °C. Moreover, in series [2], the IC50 is 1 µM and 0.59 µM. The results for the CC50 (in the series on CEM-SS; in series [4]) were 0.1 to 0.83 µM and 0.14 to 0.97 µM, respectively. In addition, the Activity in series [3] is below 35%.
`Cc1cc(O)c(=O)c(O)cc1C(=O)C1CCCCC1`: the ΔTm in series [1] is 2 °C and 2.4 °C. The IC50 in series [2] is 0.52 µM and 0.21 µM. The results for the CC50 (in the series with CEM-SS; in series [4]) were 2.7 to 7 µM and 2.3 to 3.1 µM, respectively. Further, in series [3], the Activity is recorded as below 35%.
Turning to `COC(=O)c1cc(O)c(=O)c(O)cc1C`, in series [5], the EC50 was 2.2 to 4.2 µM and 7.2 to 7.7 µM. In series [1], the ΔTm is 2.9 °C and 2.7 °C. Further, the IC50 in series [2] is 0.44 µM and 0.16 µM. In the series with CEM-SS, the CC50 was 5.4 to 11 µM and 15 µM.
On to `CCOC(=O)c1cc(O)c(=O)c(O)cc1C`, for which the EC50 in series [5] (Human immunodeficiency virus 1, RF, CEM-SS) lay within 4.8 to 5.1 µM. The ΔTm in series [1] was 2.9 °C and 2.4 °C. The IC50 in series [2] was 0.54 µM and 0.25 µM. For the same molecule, the CC50 in the series on CEM-SS is 8.5 to 9.7 µM and 22 µM. For the same molecule, in series [3], the Activity is reported as below 50%.
As to `Cc1cc(O)c(=O)c(O)cc1-c1ccc(C(F)(F)F)cc1`, the ΔTm in series [1] was 0.2 °C and 0.9 °C. For the same molecule, the IC50 in series [2] was 0.8 µM and 1.1 µM. In addition, the CC50 with CEM-SS was 2.2 to 6.7 µM; in series [4] it was 2.3 to 7.1 µM. Also, the Activity in series [3] is reported as below 35%.
Turning to `CC(=O)c1cc(O)c(=O)c(O)cc1C`, the EC50 in series [5] is 2.8 to 5.2 µM and 6.5 to 7.3 µM. For the same molecule, in series [1], the ΔTm is 2.3 °C and 2.9 °C. Besides, in series [2], the IC50 is 0.57 µM and 0.29 µM. Further, the CC50 in the series on CEM-SS is 7.7 to 24 µM and 20 to 21 µM.
